Measurements as given in PubChem BioAssay AID651708 (Sanford-Burnham Center for Chemical Genomics, 2012).
pIC50: −log10 of the molar value. Calls of active or inactive are those of the source.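 The calls were made as follows: active = compound with IC50 above 30 µM at both the APJ and CCR6 off-target receptors, and at most 10 µM at CXCR6; inactive = the rest.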

Key:
Test in all cases: GPCR panel antagonist activity incl. apelin receptor – cell-based, CHO-K1 PathHunter beta-arrestin, luminescence, set 3, selectivity assay for CXCR6 antagonist project, profiling panel (AID 651708)
[1] = target: Apelin receptor (Homo sapiens) (UniProt P35414); details: antagonist mode, APJ; for IC50: mean of runs
Chain of Apelin receptor (Homo sapiens) (P35414 whole entry, looked up): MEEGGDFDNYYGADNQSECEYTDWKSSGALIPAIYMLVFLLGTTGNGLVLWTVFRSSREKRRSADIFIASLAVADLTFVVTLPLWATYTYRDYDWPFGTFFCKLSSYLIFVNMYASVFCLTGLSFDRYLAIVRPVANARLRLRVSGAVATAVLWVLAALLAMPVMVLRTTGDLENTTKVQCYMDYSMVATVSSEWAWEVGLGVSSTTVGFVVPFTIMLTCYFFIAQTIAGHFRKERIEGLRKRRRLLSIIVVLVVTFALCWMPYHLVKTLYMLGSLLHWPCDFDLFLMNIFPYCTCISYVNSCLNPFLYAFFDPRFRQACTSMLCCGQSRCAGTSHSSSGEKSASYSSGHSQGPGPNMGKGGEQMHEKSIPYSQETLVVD
How it was run: (§1)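 Signal: β-arrestin recruitment luminescence; test system: CHO-K1 PathHunter β-arrestin cell lines for APJ, CCR6 or CXCR6; also added: APJ 10 nM Apelin-13, CCR6 14 nM CCL20, CXCR6 CXCL16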

[2] = target: C-C chemokine receptor type 6 (Homo sapiens) (UniProt P51684); details: antagonist mode; for IC50: CCR6, mean of runs
Chain of C-C chemokine receptor type 6 (Homo sapiens) (P51684 whole entry, looked up): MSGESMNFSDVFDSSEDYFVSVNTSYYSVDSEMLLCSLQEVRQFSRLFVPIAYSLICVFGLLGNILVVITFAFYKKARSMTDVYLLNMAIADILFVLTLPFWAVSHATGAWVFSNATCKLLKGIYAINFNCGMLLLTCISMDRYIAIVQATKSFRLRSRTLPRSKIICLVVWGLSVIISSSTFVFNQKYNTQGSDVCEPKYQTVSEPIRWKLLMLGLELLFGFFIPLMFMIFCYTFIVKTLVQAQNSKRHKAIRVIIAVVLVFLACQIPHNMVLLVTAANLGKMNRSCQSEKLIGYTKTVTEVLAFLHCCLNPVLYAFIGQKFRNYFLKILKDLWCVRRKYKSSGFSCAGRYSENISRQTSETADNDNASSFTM
How it was run: as §1

[3] = target: C-X-C chemokine receptor type 6 (Homo sapiens) (UniProt O00574); details: antagonist mode
Chain of C-X-C chemokine receptor type 6 (Homo sapiens) (O00574 whole entry, looked up): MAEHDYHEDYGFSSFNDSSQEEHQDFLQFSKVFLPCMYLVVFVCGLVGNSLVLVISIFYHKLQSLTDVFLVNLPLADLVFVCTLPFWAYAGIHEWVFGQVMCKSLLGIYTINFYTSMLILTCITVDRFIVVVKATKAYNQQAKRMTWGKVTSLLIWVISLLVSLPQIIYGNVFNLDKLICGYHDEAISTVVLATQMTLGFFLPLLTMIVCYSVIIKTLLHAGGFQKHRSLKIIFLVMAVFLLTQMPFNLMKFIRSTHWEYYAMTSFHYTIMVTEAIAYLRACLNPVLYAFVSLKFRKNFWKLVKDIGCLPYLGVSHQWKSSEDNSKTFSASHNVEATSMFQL
How it was run: as §1

Row | Compound | pIC50 ([1]; run 1) | pIC50 ([1]; run 2) | IC50 [2] | pIC50 ([2]; CCR6, run 1) | pIC50 ([2]; CCR6, run 2) | IC50 ([3]; CXCR6, mean of runs) | pIC50 ([3]; CXCR6, run 1) | pIC50 ([3]; CXCR6, run 2) | IC50 [1] | pIC50 ([3]; CXCR6, mean of runs)
1 | COc1ccc(NC(=O)CN2C3CCCC2CC(NC(=O)c2ccc(OC)cc2)C3)cc1 (centres undefined) | < 4.10 | 5.37 | > 79 µM (inactive) | < 4.10 | < 4.10 | > 79 µM (inactive) | < 4.10 | < 4.10 |  | 
2 | COc1ccc(NC(=O)CN2C3CCCC2CC(NC(=O)c2ccc(OC)c(OC)c2)C3)cc1 (centres undefined) | < 4.10 | 6.51 | > 79 µM (inactive) | < 4.10 | < 4.10 | > 79 µM (inactive) | < 4.10 | < 4.10 |  | 
3 | COc1ccc(NC(=O)CN2C3CCCC2CC(NC(=O)c2cc(OC)cc(OC)c2)C3)cc1 (centres undefined) | < 4.10 | < 4.10 | > 79 µM (inactive) | < 4.10 | < 4.10 | > 79 µM (inactive) | < 4.10 | < 4.10 | > 79 µM (inactive) | 
4 | COc1cc(C(=O)NC2CC3CCCC(C2)N3CC(=O)Nc2ccccc2Cl)cc(OC)c1OC (centres undefined) | < 4.10 | 6.09 | > 79 µM (inactive) | < 4.10 | < 4.10 |  | 6.72 | 6.32 |  | 6.47
5 | COc1cc(C(=O)NC2CC3CCCC(C2)N3CC(=O)Nc2ccc(Cl)cc2)cc(OC)c1OC (centres undefined) | < 4.10 | 4.28 | > 79 µM (inactive) | < 4.10 | < 4.10 |  | 5.90 | 5.78 |  | 5.84
6 | O=C(CN1C2CCCC1CC(NC(=O)c1ccc3c(c1)OCO3)C2)Nc1ccc(Cl)cc1 (centres undefined) | < 4.10 | 4.43 | > 79 µM (inactive) | < 4.10 | < 4.10 | > 79 µM (inactive) | < 4.10 | < 4.10 |  | 
7 | COc1ccc(NC(=O)CN2C3CCCC2CC(NC(=O)c2cc(OC)c(OC)c(OC)c2)C3)cc1 (centres undefined) | < 4.10 | < 4.10 | > 79 µM (inactive) | < 4.10 | < 4.10 | inactive | 4.91 | 4.58 | > 79 µM (inactive) | 
8 | COc1ccc(C(=O)NC2CC3CCCC(C2)N3CC(=O)Nc2ccc(F)cc2)cc1 (centres undefined) | < 4.10 | < 4.10 | > 79 µM (inactive) | < 4.10 | < 4.10 | > 79 µM (inactive) | < 4.10 | < 4.10 | > 79 µM (inactive) | 
9 | COc1ccc(NC(=O)CN2C3CCCC2CC(NC(=O)c2cccc(OC)c2)C3)cc1 (centres undefined) | < 4.10 | < 4.10 | > 79 µM (inactive) | < 4.10 | < 4.10 | > 79 µM (inactive) | < 4.10 | < 4.10 | > 79 µM (inactive) | 
10 | COc1cc(OC)cc(C(=O)NC2CC3CCCC(C2)N3CC(=O)Nc2ccc(F)cc2)c1 (centres undefined) | < 4.10 | < 4.10 | > 79 µM (inactive) | < 4.10 | < 4.10 | > 79 µM (inactive) | < 4.10 | < 4.10 | > 79 µM (inactive) | 
11 | COc1ccc(C(=O)NC2CC3CCCC(C2)N3CC(=O)Nc2ccc(C)cc2)cc1 (centres undefined) | < 4.10 | < 4.10 | > 79 µM (inactive) | < 4.10 | < 4.10 | > 79 µM (inactive) | < 4.10 | < 4.10 | > 79 µM (inactive) | 
